# According to PMC10617019 (Nature cell biology, 2023):
# Columns and labels:
# [1] = test system: RIPK1 proline hydroxylation (EGLN); assay: RIPK1 proline hydroxylation in cells, pan-hydroxylation antibody; format: cell-based, murine; conditions: MEFs with Flag-mRIPK1; CoCl2 400 μM, 16 h
# How it was run: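 MEFs were transduced with a Flag-mouse RIPK1 expression vector for 24 h, then treated with CoCl2 (400 μM) for a further 16 h. Lysates were immunoprecipitated with anti-Flag and the complexes immunoblotted with an anti-pan-hydroxylation antibody. Three independent experiments were run.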
# [2] = test system: RIPK1, RIPK3 and MLKL activation; assay: RIPK1, RIPK3 and MLKL activation by EGLN inhibitors; format: cell-based, mouse; conditions: MEFs; for hallmarks of RIPK1, RIPK3 and MLKL activation, inhibitor alone: immunoblotting; for concentration needed to activate RIPK1 and necroptosis: concentration series
# [3] = test system: pVHL interaction with RIPK1; assay: pVHL-RIPK1 interaction in cells; format: cell-based; conditions: DFO 200 μM; co-immunoprecipitation
# How it was run: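 RIPK1⁻/⁻ HT-29 cells were infected with expression vectors and treated with DFO 200 μM. Immunocomplexes were washed three times (20 mM Tris pH 8.0, 100 mM NaCl, 1 mM EDTA, 0.5% NP-40), resolved by SDS-PAGE and immunoblotted.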
# [4] = test system: MEFs; assay: cell death with EGLN inhibitor, MEFs; format: cell-based, mouse
# How it was run: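 MEFs in DMEM/10% FBS/1% penicillin-streptomycin were treated with graded test compound concentrations. Cell death was measured by propidium iodide uptake, counting PI-positive versus total cells by fluorescence microscopy (mean ± s.d., n = 3 biological samples). p-RIPK1-S166 and p-MLKL-S345 were immunoblotted across the concentration series after 48 h, and at 400 μM over a time course.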
# [5] = test system: WT mice (liver); assay: FG-4592 in vivo, WT mice: liver damage, RIPK1 activation, cell death, cytokines
# [6] = test system: WT and Ripk1 P196A/P196A mice; assay: FG-4592 in WT and Ripk1 P196A/P196A mice; format: in vivo; conditions: FG-4592 25 mg kg^−1 i.p., 7 days
# [7] = test system: Pro195 hydroxylation of RIPK1; assay: RIPK1 Pro195/Pro196 hydroxylation in cells; format: cell-based; conditions: high doses only
# [8] = test system: HT-29 cells; assay: RIPK1 activation and necroptosis by FG-4592, HT-29 cells; format: cell-based
# [9] = test system: MEFs; assay: TSZ-induced cell death with FG-4592, MEFs; format: cell-based, mouse; conditions: FG-4592 200 μM; TNFα 10 ng/mL, SM164 50 nM, zVAD.fmk 20 μM; n = 3
# How it was run: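 MEFs were given TNFα 10 ng/mL, SM164 50 nM and zVAD.fmk 20 μM, with or without test compound at 200 μM. Cell death was read by propidium iodide uptake: PI-positive and total cells were counted under an inverted fluorescence microscope. n = 3 biological independent samples, mean ± s.d., two-way ANOVA.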
# [10] = test system: Mlkl knockout cells; assay: FG-4592-induced cell death in WT and Mlkl knockout cells; format: cell-based; conditions: n = 3
# [11] = test system: proline hydroxylation of RIPK1 at Pro196; assay: RIPK1 Pro196 hydroxylation in mouse liver in vivo; conditions: WT mouse liver; i.p. 50 or 250 mg kg^−1 every 24 h for 2 d; n = 3
# [12] = test system: Jurkat cells; assay: hypoxia-induced cell death, Jurkat; format: cell-based; conditions: 1% O2, 48 h; propidium iodide uptake; n = 3
# How it was run: (§1)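 Jurkat, THP-1 and primary fibroblasts were exposed to 1% O2 for 48 h. Cell death was measured by propidium iodide uptake, counting PI-positive and total cells under an inverted fluorescence microscope. Values are mean ± s.d., n = 3 biological samples, compared by unpaired two-tailed t-test.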
# [13] = test system: primary Ripk1 P196A MEFs; assay: TSZ or TNFα/SM-164-induced cell death and p-RIPK1-S166 in Ripk1 P196A MEFs; format: cell-based, mouse; conditions: Nec-1s 20 μM, n = 3
# [14] = test system: 786-O cells; assay: TNFα/5z7/SM-164-induced RDA in 786-O cells; format: cell-based; conditions: Nec-1s 10 μM; TNFα 10 ng/mL; SM-164 50 nM; 5z7 500 nM; n = 3
# How it was run: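 VHL-deficient 786-O cells were treated with TNFα, 5z7 and SM-164, with or without Nec-1s, for different times. Viability was read by ATP-Glo luminescence, expressed as a percentage of untreated wells after subtracting the blank-well background.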
# [15] = test system: THP-1 cells; assay: hypoxia-induced cell death, THP-1; format: cell-based; conditions: 1% O2, 48 h; propidium iodide uptake; n = 3
# How it was run: as §1
# [16] = test system: Vhl knockout MEFs; assay: hypoxia-induced necroptosis in Vhl-deleted MEFs; format: cell-based, mouse; conditions: 1% O2; Nec-1s printed as 25 M; propidium iodide uptake; n = 3
# [17] = test system: Vhl LKO mice (liver); assay: Nec-1s in Vhl LKO mice; format: in vivo, mouse; conditions: Nec-1s in drinking water, 7 days; n = 6
# [18] = test system: Ripk1 P196A/P196A mice; assay: Nec-1s in Ripk1 P196A/P196A mice; format: in vivo, mouse; conditions: Nec-1s in drinking water, 7 d; n = 5-6
# [19] = test system: Egln1−/− MEFs; assay: TSZ- or TNFα/5z7-induced cell death, Egln1−/− MEFs; format: cell-based, mouse; conditions: induced by TSZ or by TNFα + 5z7 (200 nM); n = 3
# How it was run: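 Knockout MEFs were given TNFα 10 ng/mL + SM164 50 nM + zVAD.fmk 20 μM, or TNFα 10 ng/mL + 5z7 200 nM, each ± RIPK1-inhibitor test compound. TSZ death was read by PI uptake: PI-positive and total cells counted by fluorescence microscopy. TNFα/5z7 viability was read by ATP-Glo luminescence, background-subtracted, as % of untreated wells. n = 3 biological samples, mean ± s.d., two-way ANOVA.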
# [20] = test system: human skin fibroblast cells; assay: hypoxia-induced cell death, human skin fibroblasts; format: cell-based; conditions: 1% O2, 48 h; primary fibroblasts; propidium iodide uptake; n = 3
# How it was run: as §1
# [21] = test system: HT-29 cells; assay: hypoxia-induced cell death, HT-29; format: cell-based; conditions: 1% O2; Nec-1s 25 μM; propidium iodide uptake; n = 3
# How it was run: (§2)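 HT-29 and L929 cells were held at 1% O2 with or without 25 μM Nec-1s; L929 were kept in DMEM with 10% FBS and 1% penicillin/streptomycin. Cell death was measured by propidium iodide uptake, counting PI-positive and total cells under an inverted fluorescence microscope. Values are mean ± s.d., n = 3 biological samples.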
# [22] = test system: L929 cells; assay: hypoxia-induced cell death, L929; format: cell-based; conditions: 1% O2; Nec-1s 25 μM; propidium iodide uptake; n = 3
# How it was run: as §2
# [23] = test system: human RIPK1 and RIPK1-P195A mutant; assay: p-RIPK1-S166 in 293T cells overexpressing WT or P195A RIPK1; format: cell-based; conditions: overexpressed RIPK1, 10 μM Nec-1s, n = 3
# [24] = test system: monocytes; conditions: cited from earlier work
# [25] = test system: cIAP1; conditions: cited from earlier work
# [26] = test system: EGLN1; assay: in vitro hydroxylation assay with recombinant EGLN1; format: biochemical; conditions: 37 °C, 1 h, pH 7.5, 50 μM EGLN1, 100 μM substrate; mass spectrometry
# [27] = test system: mutant RIPK1-P195A; assay: in vitro kinase assay, RIPK1-P195A; format: biochemical, human; conditions: 100 μM ATP, 30 °C, 30 min, p-RIPK1-S166 immunoblot
# [28] = test system: WT RIPK1; assay: in vitro kinase assay, WT RIPK1; format: biochemical, human; conditions: 100 μM ATP, 30 °C, 30 min, p-RIPK1-S166 immunoblot
compound,measurement,setting,value
"[Cl][Co][Cl] [CoCl2, cobalt chloride]",RIPK1 proline hydroxylation (pan-hydroxylation antibody),[1],could be blocked
same,"hallmarks of RIPK1, RIPK3 and MLKL activation, inhibitor alone",[2],"showed the hallmarks of RIPK1, RIPK3 and MLKL activation"
same,concentration needed to activate RIPK1 and necroptosis,[2],Only high concentrations
"CC(=O)N(O)CCCCCNC(=O)CCC(=O)N(O)CCCCCNC(=O)CCC(=O)N(O)CCCCCN [DFO, deferoxamine]","hallmarks of RIPK1, RIPK3 and MLKL activation, inhibitor alone",[2],"showed the hallmarks of RIPK1, RIPK3 and MLKL activation"
same,concentration needed to activate RIPK1 and necroptosis,[2],Only high concentrations
same,pVHL interaction with RIPK1,[3],markedly decreased pVHL interaction with RIPK1 in cells
Cc1nc(C(=O)NCC(=O)O)c(O)c2ccc(Oc3ccccc3)cc12 [FG-4592],sensitization to hypoxia-induced cell death,"[4]; 1% O2 with or without 200 μM FG-4592, n = 3",could sensitize cell death induced by hypoxia
same,RIPK1 activation and necroptosis,"[4]; MEFs, relatively high concentration, up to 400 μM at indicated times, 48 h",activated RIPK1 and induced necroptosis
same,"liver damage, TUNEL^+ cells and p-RIPK1-S166 in liver","[5]; FG-4592 250 mg kg^−1 i.p., every 24 h for 2 d","caused substantial liver damage, with a large number of TUNEL^+ cells and increased p-RIPK1-S166"
same,RIPK1 activation or cell death in liver,"[5]; FG-4592 25 or 50 mg kg^−1 i.p., n = 5",did not induce RIPK1 activation or cell death
same,"HIF pathway induction, RIPK1 activation and cell death",[6],"can only induce the HIF pathway, without induction of RIPK1 activation and cell death"
same,"RIPK1 hydroxylation, RIPK1 activity and cell death, dose dependence",[7],led to a decrease in the hydroxylation of RIPK1 and corresponding increases in RIPK1 activity and cell death
same,RIPK1 activation and necroptosis,[8]; relatively high concentration,activated RIPK1 and induced necroptosis
same,sensitization to TSZ-induced cell death,[9],could sensitize cells to cell death induced by TSZ treatment
same,effect of Mlkl deletion on FG-4592-induced cell death,[10],deletion of Mlkl decreased cell death induced by FG-4592 treatment
same,concentration needed to activate RIPK1 and necroptosis,[2],Only high concentrations
same,RIPK1 Pro196 hydroxylation in vivo,[11],can also reduce the proline hydroxylation of RIPK1 at Pro196 in vivo
"CN1C(=O)NC(Cc2c[nH]c3c(Cl)cccc23)C1=O (centres unmarked) [Nec-1s, necrostatin-1s]",hypoxia-induced cell death with Nec-1s,[12],decreased
same,increased cell death and RIPK1 activation with Nec-1s,[13],both the increased cell death and RIPK1 activation were inhibited
same,"RDA induced by TNFα, 5z7 and SM-164 with Nec-1s",[14],could be blocked by Nec-1s
same,hypoxia-induced cell death with Nec-1s,[15],decreased
same,hypoxia-induced necroptosis in Vhl-deleted MEFs with Nec-1s,[16],could be decreased with the administration of Nec-1s
same,"RIPK1 activation, cell death and inflammation in Vhl LKO mice",[17],"blocked RIPK1 activation, cell death and inflammation in Vhl hepatocyte-specific knockout mice"
same,cell death and inflammation in Ripk1 P196A/P196A mice with Nec-1s,[18],decreased cell death and inflammation in Ripk1^P196A/P196A mice
same,cell death of Egln1−/− MEFs with Nec-1s,[19],blocked the cell death of Egln1^−/− MEFs induced by either TSZ or a combination of TNFα and 5z7
same,hypoxia-induced cell death with Nec-1s,[20],decreased
same,hypoxia-induced cell death with Nec-1s,[21],decreased
same,hypoxia-induced cell death with Nec-1s,[22],decreased
same,inhibition of p-RIPK1-S166 (WT and P195A RIPK1),[23],effectively inhibited
COC(=O)CNC(=O)C(=O)OC [dimethyloxalylglycine],RIPK1 activation and caspase-independent cell death,[24],induce RIPK1 activation and caspase-independent cell death in monocytes
same,cIAP1 expression,[25],caused a decrease in cellular inhibitor of apoptosis protein-1 (cIAP1) expression
COc1nccnc1NS(=O)(=O)c1ccc(NC(=O)/C=C/c2ccc([N+](=O)[O-])s2)cc1 [necrosulfonamide],suppression of FG-4592-induced cell death,"[8]; 10 μM necrosulfonamide, 48 h, n = 3",can also suppress cell death induced by treatment with FG-4592 in HT-29 cells
KNGGTLYYMAPEHLNDVNAKP [synthetic RIPK1 peptide],hydroxylation by recombinant EGLN1,[26],recombinant EGLN1 hydroxylated a synthetic RIPK1 peptide containing Pro195
recombinant pVHL: purified recombinant von Hippel–Lindau protein,inhibition of RIPK1 kinase activity,[27],but not mutant RIPK1-P195A
same,inhibition of RIPK1 kinase activity,[28],could dramatically inhibit induction of the kinase activity of WT RIPK1
